This is an account of results in ChEMBL document CHEMBL1142371, “Synthesis and biological evaluation of imidazol-2-one derivatives as potential antitumor agents” (Bioorg Med Chem, 2008).

Assay [1] has as its system Mus musculus. Nature of the assay: Effect on body weight in mouse bearing S180 cells at 15 mg/kg/day, im after 10 days. It counts as functional, CCRF S-180. The conditions noted are these: route intramuscular. The procedure, abridged:
(§1)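 Female tumor-bearing mice (S-180 or H-22, 2.5 × 10⁶ cells subcutaneously in armpit) dosed im once daily for 10 consecutive days; saline negative control. Initial and end body weights recorded per group.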

The subject of a further assay is A549. The experiment in a line: Cytotoxicity against human A549 cells after 48 hrs by MTT assay. Type of assay: functional, cell-based. The settings on record: A549, 48 h. The procedure, abridged: (§2)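 MTT read-out after 48 h drug exposure; MTT then added for a further 4 h at 37 °C, formazan dissolved in DMSO, absorbance at 570 nm. Triplicate wells in three independent experiments; IC50 = concentration giving 50% inhibition of cell viability, values are means of three experiments.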
For orientation: Tetrazolium dyes change colour on reduction, which living cells bring about.

In assay [2] the test system is K562. Nature of the assay: Cytotoxicity against human K562 cells after 48 hrs by MTT assay. It counts as functional, cell-based. The conditions noted are these: K562, 48 h. The procedure, abridged: as §2
Assay [3] deals with K562. The experiment in a line: Cell cycle arrest in human K562 cells assessed as accumulation at S phase at 0.01 uM after 48 hrs by flow cytometry. It counts as functional. The procedure, abridged:
(§3)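 K562 cells in exponential growth exposed 48 h to 0–1 µM compound. Cells washed twice in PBS, fixed in 70% ethanol at −20 °C, RNase-treated 1 h at 37 °C, stained with propidium iodide 30 min at 4 °C. DNA content by flow cytometry gives cell-cycle phase distribution and apoptotic fraction.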
(In general: Flow cytometry measures light scatter and fluorescence of single cells or particles in a stream.)

For a further assay, the system named is CCRF S-180. Nature of the assay: Antitumor activity in mouse xenografted with S180 cells assessed as inhibition of tumor growth at 15 mg/kg/day, im after 10 days. It counts as functional. The conditions noted are these: CCRF S-180, im, 240 h, route intramuscular. The procedure, abridged: (§4)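 S-180 or H-22 cells expanded in mice for 10 days, then 2.5 × 10⁶ viable tumor cells per mouse injected subcutaneously into the armpit of female mice (9 per treated group, 18 negative controls). Compound given im once daily for 10 consecutive days; saline negative control, cyclophosphamide 30.0 mg/kg ip positive control. Tumors excised and weighed on day 10; inhibition rate = (C − T)/C × 100 from mean tumor weights.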

Assay [4] is described as follows: Cytotoxicity against human ECA109 cells after 48 hrs by MTT assay. The conditions noted are these: ECa-109, 48 h. It counts as functional, cell-based. The procedure, abridged: as §2
Another assay deals with Bel-7402. Nature of the assay: Cytotoxicity against human BEL-7402 cells after 48 hrs by MTT assay. It counts as functional, cell-based. The settings on record: Bel-7402, 48 h. The procedure, abridged:
as §2

For a further assay, the system named is PC-3. The experiment in a line: Cytotoxicity against human PC3 cells after 48 hrs by MTT assay. It counts as functional, cell-based. The conditions noted are these: PC-3, 48 h. The procedure, abridged: as §2
The subject of assay [5] is K562. The experiment in a line: Induction of apoptosis in human K562 cells at 0.1 uM after 48 hrs by flow cytometry. It counts as functional. The procedure, abridged:
as §3

The test system of assay [6] is Mus musculus. Nature of the assay: Antitumor activity in mouse xenografted with H22 cells assessed as inhibition of tumor growth at 20 mg/kg/day, im after 10 days. The conditions noted are these: 240 h, route intramuscular. Type of assay: functional. The procedure, abridged: as §4
For assay [7], the system named is Mus musculus. The experiment in a line: Effect on body weight in mouse bearing H22 cells at 20 mg/kg/day, im after 10 days. It counts as functional. The conditions noted are these: route intramuscular. The procedure, abridged: as §1
The subject of a further assay is MCF7. Nature of the assay: Cytotoxicity against human MCF7 cells after 48 hrs by MTT assay. It counts as functional, cell-based. The settings on record: MCF7, 48 h. The procedure, abridged: as §2
In assay [8] the test system is Mus musculus. The experiment in a line: Effect on body weight in mouse bearing H22 cells at 5 mg/kg/day, im after 10 days. Type of assay: functional. The settings on record: route intramuscular. The procedure, abridged: as §1
For a further assay, the system named is HL-60. The experiment in a line: Cytotoxicity against human HL60 cells after 48 hrs by MTT assay. Type of assay: functional, cell-based. The settings on record: HL-60, 48 h. The procedure, abridged:
as §2

The nature of assay [9]: Cytotoxicity against multidrug-resistant human K562R cells after 48 hrs by MTT assay. It counts as functional, cell-based. The settings on record: K-562R. The procedure, abridged: as §2
In assay [10] the test system is K562. The experiment in a line: Induction of apoptosis in human K562 cells at 1 uM after 48 hrs by flow cytometry. It counts as functional. The procedure, abridged: as §3
In assay [11] the test system is K562. Nature of the assay: Cell cycle arrest in human K562 cells assessed as accumulation at G2/M phase at 0.01 uM after 48 hrs by flow cytometry. Type of assay: functional. The procedure, abridged: as §3
The subject of assay [12] is Mus musculus. Nature of the assay: Antitumor activity in mouse xenografted with H22 cells assessed as inhibition of tumor growth at 5 mg/kg/day, im after 10 days. Type of assay: functional. The settings on record: 240 h, route intramuscular. The procedure, abridged:
as §4

pIC50: −log10 of the molar value.

As a reminder, the pIC50 is −log10 of the IC50, conventionally taken in molar units. One may read the inhibition in vivo as how much of the control response was suppressed. `COc1cc(-n2c(-c3ccc(Br)cc3)cn(C(C)=O)c2=O)cc(OC)c1OC`: the Activity was 35.1 g with Mus musculus [1]; 54% in the assay with K562 [3]; 45.6% in the assay on K562 [5]; 27.6 g with Mus musculus [7]; 26.8 g in the assay on Mus musculus [8]; 78.6% in the assay with K562 [10]. In addition, the Activity with K562 [11] is given as 31%. The pIC50 in the assay with A549 was 5.89; in the assay with K562 [2], 6.00; in [4] it was 5.42; in the assay on Bel-7402, 5.92; in the assay on PC-3 it was 5.51; in the assay with MCF7, 4.97. For the same compound, the pIC50 in the assay with HL-60 is 6.70; in assay [9], 6.05. Besides, the inhibition in vivo at 15 mg/kg/day with CCRF S-180 was found to be 55.3%. Also, the inhibition in vivo at 20 mg/kg/day in the assay on Mus musculus [6] amounted to 55.5%. The inhibition in vivo at 5 mg/kg/day with Mus musculus [12] turned out to be 29.4%.
